Reference: ChEMBL document CHEMBL1926569, “Novel (E)-1-(4-methyl-2-(alkylamino)thiazol-5-yl)-3-arylprop-2-en-1-ones as potent antimicrobial agents” (2011)

Assays:
[1] = test system: Staphylococcus aureus; experiment: Antibacterial activity against Staphylococcus aureus ATCC 6538 after 24 hrs by microdilution method; type: functional; details: ATCC 6538, 24 h
How it was run: (§1)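 Broth microdilution in 96-well plates. Bacterial suspensions were adjusted in sterile saline to 1.0 × 10⁵ CFU/ml, prepared daily and kept at 4 °C. Compound was added to LB broth with 1.0 × 10⁴ CFU per well and shaken at 160 rpm for 24 h at […] (so in the source). MIC is the lowest concentration with no visible growth under a binocular microscope. OD655 was also read. Duplicate, repeated three times.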

[2] = test system: Bacillus cereus; experiment: Antibacterial activity against clinical isolate of Bacillus cereus after 24 hrs by microdilution method; type: functional; how it was run: as §1
[3] = test system: Micrococcus flavus; experiment: Antibacterial activity against Micrococcus flavus ATCC 10240 after 24 hrs by microdilution method; type: functional; details: ATCC 10240, 24 h; how it was run: as §1
[4] = test system: Listeria monocytogenes; experiment: Antibacterial activity against Listeria monocytogenes NCTC 7973 after 24 hrs by microdilution method; type: functional; details: NCTC 7973, 24 h; how it was run: as §1
[5] = test system: Pseudomonas aeruginosa; experiment: Antibacterial activity against Pseudomonas aeruginosa ATCC 27853 after 24 hrs by microdilution method; type: functional; details: ATCC 27853, 24 h; how it was run: as §1
[6] = test system: Salmonella typhimurium; experiment: Antibacterial activity against Salmonella Typhimurium ATCC 13311 after 24 hrs by microdilution method; type: functional, Salmonella enterica subsp. enterica serovar Typhimurium; details: Salmonella enterica, ATCC 13311, 24 h; how it was run: as §1
[7] = test system: Escherichia coli; experiment: Antibacterial activity against Escherichia coli ATCC 35210 after 24 hrs by microdilution method; type: functional; details: ATCC 35210, 24 h; how it was run: as §1
[8] = test system: Enterococcus faecalis; experiment: Antibacterial activity against Enterococcus faecalis isolated from human after 24 hrs by microdilution method; type: functional; how it was run: as §1
[9] = test system: Staphylococcus aureus; experiment: Antibacterial activity against Staphylococcus aureus ATCC 6538 incubated for 24 hrs followed by serial sub-cultivation for 24 hrs by microdilution method; type: functional; details: ATCC 6538, 24 h
How it was run: (§2)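 MBC: after the 24 h LB broth microdilution (1.0 × 10⁴ CFU per well, 160 rpm), wells were serially sub-cultured into fresh broth plates and incubated a further 24 h. MBC is the lowest concentration with no visible growth, taken as 99.5% killing of the original inoculum. Duplicate, repeated three times.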

[10] = test system: Bacillus cereus; experiment: Antibacterial activity against clinical isolate of Bacillus cereus incubated for 24 hrs followed by serial sub-cultivation for 24 hrs by microdilution; type: functional; how it was run: as §2
[11] = test system: Micrococcus flavus; experiment: Antibacterial activity against Micrococcus flavus ATCC 10240 incubated for 24 hrs followed by serial sub-cultivation for 24 hrs by microdilution; type: functional; details: ATCC 10240, 24 h; how it was run: as §2
[12] = test system: Listeria monocytogenes; experiment: Antibacterial activity against Listeria monocytogenes NCTC 7973 incubated for 24 hrs followed by serial sub-cultivation for 24 hrs by microdilution; type: functional; details: NCTC 7973, 24 h; how it was run: as §2
[13] = test system: Pseudomonas aeruginosa; experiment: Antibacterial activity against Pseudomonas aeruginosa ATCC 27853 incubated for 24 hrs followed by serial sub-cultivation for 24 hrs by microdilution; type: functional; details: ATCC 27853, 24 h; how it was run: as §2
[14] = test system: Salmonella typhimurium; experiment: Antibacterial activity against Salmonella Typhimurium ATCC 13311 incubated for 24 hrs followed by serial sub-cultivation for 24 hrs by microdilution; type: functional, Salmonella enterica subsp. enterica serovar Typhimurium; details: Salmonella enterica, ATCC 13311, 24 h; how it was run: as §2
[15] = test system: Escherichia coli; experiment: Antibacterial activity against Escherichia coli ATCC 35210 incubated for 24 hrs followed by serial sub-cultivation for 24 hrs by microdilution; type: functional; details: ATCC 35210, 24 h; how it was run: as §2
[16] = test system: Enterococcus faecalis; experiment: Antibacterial activity against Enterococcus faecalis isolated from human incubated for 24 hrs followed by serial sub-cultivation for 24 hrs by microdilution; type: functional; how it was run: as §2
[17] = test system: Aspergillus ochraceus; experiment: Antifungal activity against Aspergillus ochraceus ATCC 12066 after 72 hrs by serial dilution technique; type: functional; details: ATCC 12066, 72 h
How it was run: (§3)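 Modified microdilution in 96-well plates. Fungi were kept on malt agar at 4 °C. Spores were washed off in sterile 0.85% saline with 0.1% Tween 80. Compounds were dissolved at 1 mg/ml in 5% DMSO with 0.1% Tween 80 and added to malt broth with inoculum. Plates were shaken at 160 rpm for 72 h at 28 °C. Duplicate, repeated three times.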

[18] = test system: Aspergillus niger; experiment: Antifungal activity against Aspergillus niger ATCC 6275 after 72 hrs by serial dilution technique; type: functional; details: ATCC 6275, 72 h; how it was run: as §3
[19] = test system: Aspergillus flavus; experiment: Antifungal activity against Aspergillus flavus ATCC 9643 after 72 hrs by serial dilution technique; type: functional; details: ATCC 9643, 72 h; how it was run: as §3
[20] = test system: Talaromyces funiculosus; experiment: Antifungal activity against Penicillium funiculosum ATCC 36839 after 72 hrs by serial dilution technique; type: functional; details: ATCC 36839, 72 h; how it was run: as §3
[21] = test system: Penicillium ochrochloron; experiment: Antifungal activity against Penicillium ochrochloron ATCC 9112 after 72 hrs by serial dilution technique; type: functional; details: ATCC 9112, 72 h; how it was run: as §3
[22] = test system: Trichoderma viride; experiment: Antifungal activity against Trichoderma viride IAM 5061 after 72 hrs by serial dilution technique; type: functional; details: IAM 5061, 72 h; how it was run: as §3
[23] = test system: Candida albicans; experiment: Antifungal activity against Candida albicans isolated from human after 72 hrs by serial dilution technique; type: functional; how it was run: as §3
[24] = test system: Aspergillus ochraceus; experiment: Antifungal activity against Aspergillus ochraceus ATCC 12066 incubated for 72 hrs followed by serial sub-cultivation for 72 hrs by serial dilution technique; type: functional; details: ATCC 12066, 72 h
How it was run: (§4)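 MFC: material from 72 h malt broth microdilution wells was serially sub-cultured into fresh broth plates and incubated a further 72 h at 28 °C. Fungicidal concentration is taken from growth after sub-culture. Duplicate, repeated three times.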

[25] = test system: Aspergillus fumigatus; experiment: Antifungal activity against Aspergillus fumigatus isolated from human incubated for 72 hrs followed by serial sub-cultivation for 72 hrs by serial dilution technique; type: functional; how it was run: as §4
[26] = test system: Aspergillus niger; experiment: Antifungal activity against Aspergillus niger ATCC 6275 incubated for 72 hrs followed by serial sub-cultivation for 72 hrs by serial dilution technique; type: functional; details: ATCC 6275, 72 h; how it was run: as §4
[27] = test system: Aspergillus flavus; experiment: Antifungal activity against Aspergillus flavus ATCC 9643 incubated for 72 hrs followed by serial sub-cultivation for 72 hrs by serial dilution technique; type: functional; details: ATCC 9643, 72 h; how it was run: as §4
[28] = test system: Talaromyces funiculosus; experiment: Antifungal activity against Penicillium funiculosum ATCC 36839 incubated for 72 hrs followed by serial sub-cultivation for 72 hrs by serial dilution technique; type: functional; details: ATCC 36839, 72 h; how it was run: as §4
[29] = test system: Penicillium ochrochloron; experiment: Antifungal activity against Penicillium ochrochloron ATCC 9112 incubated for 72 hrs followed by serial sub-cultivation for 72 hrs by serial dilution technique; type: functional; details: ATCC 9112, 72 h; how it was run: as §4
[30] = test system: Trichoderma viride; experiment: Antifungal activity against Trichoderma viride IAM 5061 incubated for 72 hrs followed by serial sub-cultivation for 72 hrs by serial dilution technique; type: functional; details: IAM 5061, 72 h; how it was run: as §4
[31] = test system: Candida albicans; experiment: Antifungal activity against Candida albicans isolated from human incubated for 72 hrs followed by serial sub-cultivation for 72 hrs by serial dilution technique; type: functional; how it was run: as §4
[32] = test system: Aspergillus ochraceus; experiment: Antifungal activity against Aspergillus ochraceus after 72 hrs by serial dilution technique

CC1(C)S[C@@H]2[C@H](NC(=O)[C@H](N)c3ccccc3)C(=O)N2[C@H]1C(=O)O [AMPICILLIN]
744 µM: MIC [5] | MBC [12]
1240 µM: MBC [13]
372 µM: MIC [4] | MIC [7] | MBC [9] | MBC [10] | MBC [11] | MBC [16]
492 µM: MBC [14] | MBC [15]
248 µM: MIC [1] | MIC [2] | MIC [3] | MIC [6] | MIC [8]

c1ccc(-c2ccc(C(c3ccccc3)n3ccnc3)cc2)cc1 (centres undefined) [BIFONAZOLE]
480 µM: MIC [17] | MIC [18] | MIC [19] | MIC [21] | MFC [31] | MIC [32]
800 µM: MFC [24] | MFC [28] | MFC [30]
320 µM: MIC [23]
640 µM: MIC [20] | MIC [22] | MFC [25] | MFC [26] | MFC [27] | MFC [29]

CC(=O)N1CCN(c2ccc(OCC3COC(Cn4ccnc4)(c4ccc(Cl)cc4Cl)O3)cc2)CC1 (centres undefined) [KETOCONAZOLE]
5700 µM: MFC [30]
2850 µM: MIC [19]
4750 µM: MIC [22]
380 µM: MIC [17] | MIC [18] | MIC [20] | MIC [23] | MIC [32]
950 µM: MFC [24] | MFC [25] | MFC [26] | MFC [28] | MFC [31]
3800 µM: MIC [21] | MFC [27] | MFC [29]

CN[C@@H]1[C@H](O[C@H]2[C@H](O[C@H]3[C@H](O)[C@@H](O)[C@H](N=C(N)N)[C@@H](O)[C@@H]3N=C(N)N)O[C@@H](C)[C@]2(O)C=O)O[C@@H](CO)[C@H](O)[C@H]1O [STREPTOMYCIN]
516 µM: MBC [12]
172 µM: MIC [1] | MIC [5] | MIC [6] | MIC [7] | MBC [11]
344 µM: MBC [9] | MBC [13] | MBC [14] | MBC [15]
86 µM: MIC [3] | MBC [10] | MBC [16]
258 µM: MIC [4]
43 µM: MIC [2] | MIC [8]
